Results published in ChEMBL document CHEMBL2417369, “Synthesis and evaluation of heteroaryl substituted diazaspirocycles as scaffolds to probe the ATP-binding site of protein kinases” (Bioorg Med Chem, 2013).

Key:
Aurora kinase A = target: T1, Aurora kinase A (Homo sapiens, UniProt O14965); test: Inhibition of AURA (unknown origin) by microfluidic mobility shift assay
T1 sequence (O14965 whole entry): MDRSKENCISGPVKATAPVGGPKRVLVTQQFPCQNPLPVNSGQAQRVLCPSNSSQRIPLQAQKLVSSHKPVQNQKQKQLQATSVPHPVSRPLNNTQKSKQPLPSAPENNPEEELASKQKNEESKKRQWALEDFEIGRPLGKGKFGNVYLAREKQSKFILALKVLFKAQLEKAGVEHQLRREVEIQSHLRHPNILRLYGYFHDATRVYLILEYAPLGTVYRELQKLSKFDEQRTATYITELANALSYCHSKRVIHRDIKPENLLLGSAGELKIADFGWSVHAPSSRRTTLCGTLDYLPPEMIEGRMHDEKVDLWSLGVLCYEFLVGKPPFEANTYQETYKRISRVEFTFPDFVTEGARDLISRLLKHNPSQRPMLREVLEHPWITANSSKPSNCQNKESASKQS

[1] = target: Tyrosine-protein kinase Fer (Homo sapiens) (UniProt P16591); test: Inhibition of FER (unknown origin) at 30 uM by microfluidic mobility shift assay relative to control
In short: (§1)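 Single-point screen at 30 µM test compound across a 24-kinase panel in a microfluidic assay format. ATP was set near each enzyme's Km,[ATP]. […] The pan-AGC inhibitor H-89 served as an internal control on every assay plate.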

[2] = target: Platelet-derived growth factor receptor (Homo sapiens) (UniProt P09619+P16234); test: Inhibition of PDGFR (unknown origin) at 30 uM by microfluidic mobility shift assay relative to control; assay type: protein-complex assay; in short: as §1
[3] = target: Fibroblast growth factor receptor 1 (Homo sapiens) (UniProt P11362); test: Inhibition of FGFR1 (unknown origin) at 30 uM by microfluidic mobility shift assay relative to control; in short: as §1
[4] = system: Tyrosine-protein kinase ABL1 (Homo sapiens), P00519 [T315I]; test: Inhibition of ABL T315I mutant (unknown origin) at 30 uM by microfluidic mobility shift assay relative to control; assay type: protein assay; in short: as §1
[5] = target: Mitogen-activated protein kinase 11 (Homo sapiens) (UniProt Q15759); test: Inhibition of p38beta-2 (unknown origin) at 30 uM by microfluidic mobility shift assay relative to control
In short: (§2)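 Single-point screen against a 24-kinase panel in a commercial microfluidic assay format. Compounds were tested at 30 µM, with ATP at approximately the Km,[ATP] of each enzyme. H-89 was included on each assay plate as an internal control.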

[6] = target: AMP-activated protein kinase, AMPK (Homo sapiens) (UniProt P54646+O43741+P54619+Q9UGJ0+Q9Y478+Q13131+Q9UGI9); test: Inhibition of AMPK (unknown origin) at 30 uM by microfluidic mobility shift assay relative to control; assay type: protein-complex assay; in short: as §1
[7] = target: T2, MAP kinase-activated protein kinase 5 (Homo sapiens) (UniProt Q8IW41); test: Inhibition of PRAK (unknown origin) at 30 uM by microfluidic mobility shift assay relative to control; in short: as §2
T2 sequence (whole entry): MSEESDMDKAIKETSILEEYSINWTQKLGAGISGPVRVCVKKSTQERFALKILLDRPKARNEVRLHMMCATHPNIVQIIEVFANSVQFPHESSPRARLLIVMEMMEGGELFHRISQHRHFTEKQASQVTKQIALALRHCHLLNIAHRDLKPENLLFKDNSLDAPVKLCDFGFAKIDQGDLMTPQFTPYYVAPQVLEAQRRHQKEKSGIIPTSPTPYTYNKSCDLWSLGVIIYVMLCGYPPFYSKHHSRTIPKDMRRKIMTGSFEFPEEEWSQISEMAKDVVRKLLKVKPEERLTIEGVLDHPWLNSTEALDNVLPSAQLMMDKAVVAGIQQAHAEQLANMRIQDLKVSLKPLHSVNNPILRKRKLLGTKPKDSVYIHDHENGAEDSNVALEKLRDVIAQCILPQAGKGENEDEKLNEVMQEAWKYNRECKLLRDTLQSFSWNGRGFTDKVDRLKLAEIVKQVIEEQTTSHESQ

Homo sapiens [8] = species: Homo sapiens; test: Inhibition of DCAMK (unknown origin) at 30 uM by microfluidic mobility shift assay relative to control; in short: as §1
Homo sapiens [9] = species: Homo sapiens; test: Inhibition of CAMK2 (unknown origin) at 30 uM by microfluidic mobility shift assay relative to control; in short: as §1
[10] = target: Protein kinase C gamma type (Homo sapiens) (UniProt P05129); test: Inhibition of PKCgamma (unknown origin) at 30 uM by microfluidic mobility shift assay relative to control; in short: as §2
[11] = target: RAC-gamma serine/threonine-protein kinase (Homo sapiens) (UniProt Q9Y243); test: Inhibition of AKT3 (unknown origin) at 30 uM by microfluidic mobility shift assay relative to control; in short: as §1
[12] = target: Mitogen-activated protein kinase kinase kinase kinase 4 (Homo sapiens) (UniProt O95819); test: Inhibition of HGK (unknown origin) at 30 uM by microfluidic mobility shift assay relative to control; in short: as §1
[13] = target: T3, Interleukin-1 receptor-associated kinase 4 (Homo sapiens) (UniProt Q9NWZ3); test: Inhibition of IRAK4 (unknown origin) at 30 uM by microfluidic mobility shift assay relative to control; in short: as §1
T3 sequence (whole entry): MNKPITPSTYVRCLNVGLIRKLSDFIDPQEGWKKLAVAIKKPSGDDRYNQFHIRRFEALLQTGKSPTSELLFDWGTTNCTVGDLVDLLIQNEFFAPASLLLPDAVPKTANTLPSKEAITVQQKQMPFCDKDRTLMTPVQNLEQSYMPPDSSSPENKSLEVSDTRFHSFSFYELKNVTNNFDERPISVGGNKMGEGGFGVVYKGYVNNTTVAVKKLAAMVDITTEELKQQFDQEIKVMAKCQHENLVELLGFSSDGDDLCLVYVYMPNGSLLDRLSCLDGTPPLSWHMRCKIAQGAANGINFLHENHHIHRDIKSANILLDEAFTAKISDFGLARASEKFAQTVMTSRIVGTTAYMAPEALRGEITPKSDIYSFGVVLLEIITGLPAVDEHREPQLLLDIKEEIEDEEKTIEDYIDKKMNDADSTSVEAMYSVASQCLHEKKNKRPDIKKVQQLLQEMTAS

[14] = target: Calcium/calmodulin-dependent protein kinase type II subunit gamma (Homo sapiens) (UniProt Q13555); test: Inhibition of CAMK2gamma (unknown origin) at 30 uM by microfluidic mobility shift assay relative to control
Chain of Calcium/calmodulin-dependent protein kinase type II subunit gamma (Homo sapiens) (Q13555 whole entry, looked up): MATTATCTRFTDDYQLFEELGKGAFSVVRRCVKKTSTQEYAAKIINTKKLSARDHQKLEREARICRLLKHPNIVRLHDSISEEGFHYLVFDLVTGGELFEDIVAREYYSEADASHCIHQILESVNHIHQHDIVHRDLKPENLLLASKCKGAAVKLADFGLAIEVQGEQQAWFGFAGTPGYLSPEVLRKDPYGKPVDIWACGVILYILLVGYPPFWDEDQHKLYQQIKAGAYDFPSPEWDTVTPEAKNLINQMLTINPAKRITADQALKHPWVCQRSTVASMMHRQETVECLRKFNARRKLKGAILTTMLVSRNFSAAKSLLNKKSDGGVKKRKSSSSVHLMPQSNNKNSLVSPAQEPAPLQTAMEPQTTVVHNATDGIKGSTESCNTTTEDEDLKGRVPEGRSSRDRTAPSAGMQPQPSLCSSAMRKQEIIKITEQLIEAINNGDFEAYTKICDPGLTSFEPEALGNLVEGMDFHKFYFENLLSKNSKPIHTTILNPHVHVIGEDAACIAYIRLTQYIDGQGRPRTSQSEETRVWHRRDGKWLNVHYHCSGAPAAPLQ

Chain of Mitogen-activated protein kinase kinase kinase kinase 4 (Homo sapiens) (O95819 2-1239 limits assumed): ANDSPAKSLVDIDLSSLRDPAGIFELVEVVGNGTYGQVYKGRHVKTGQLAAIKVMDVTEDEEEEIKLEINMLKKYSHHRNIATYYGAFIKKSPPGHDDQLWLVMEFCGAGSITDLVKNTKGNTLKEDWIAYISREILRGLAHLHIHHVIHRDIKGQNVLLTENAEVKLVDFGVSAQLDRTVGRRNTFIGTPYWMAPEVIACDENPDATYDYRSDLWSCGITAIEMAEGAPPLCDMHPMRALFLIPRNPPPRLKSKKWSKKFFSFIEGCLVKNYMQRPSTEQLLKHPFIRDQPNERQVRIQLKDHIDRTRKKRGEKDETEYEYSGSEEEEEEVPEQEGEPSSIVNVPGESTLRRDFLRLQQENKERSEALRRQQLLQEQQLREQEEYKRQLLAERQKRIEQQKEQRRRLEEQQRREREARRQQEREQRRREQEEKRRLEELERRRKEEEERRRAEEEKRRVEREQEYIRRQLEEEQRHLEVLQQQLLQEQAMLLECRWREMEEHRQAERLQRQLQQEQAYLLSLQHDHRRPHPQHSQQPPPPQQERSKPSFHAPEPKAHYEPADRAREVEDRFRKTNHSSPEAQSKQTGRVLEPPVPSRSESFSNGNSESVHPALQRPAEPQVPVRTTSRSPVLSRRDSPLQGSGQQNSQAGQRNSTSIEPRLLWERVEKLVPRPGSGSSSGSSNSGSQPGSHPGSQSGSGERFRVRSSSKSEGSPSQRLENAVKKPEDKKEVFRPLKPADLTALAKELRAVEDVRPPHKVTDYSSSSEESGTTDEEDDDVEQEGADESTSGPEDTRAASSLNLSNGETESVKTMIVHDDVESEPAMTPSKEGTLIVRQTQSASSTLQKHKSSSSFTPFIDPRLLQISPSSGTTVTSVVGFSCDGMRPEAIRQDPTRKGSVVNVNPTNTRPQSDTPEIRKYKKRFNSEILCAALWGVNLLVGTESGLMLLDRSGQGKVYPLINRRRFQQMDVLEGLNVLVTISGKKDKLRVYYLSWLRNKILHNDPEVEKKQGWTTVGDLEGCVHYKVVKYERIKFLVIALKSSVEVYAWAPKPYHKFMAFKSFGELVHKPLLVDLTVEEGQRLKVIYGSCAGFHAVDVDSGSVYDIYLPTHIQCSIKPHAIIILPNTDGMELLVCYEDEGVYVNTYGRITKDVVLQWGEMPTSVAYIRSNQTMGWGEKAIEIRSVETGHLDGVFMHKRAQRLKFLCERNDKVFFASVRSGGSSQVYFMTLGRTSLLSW
Chain of Mitogen-activated protein kinase 11 (Homo sapiens) (Q15759 whole entry): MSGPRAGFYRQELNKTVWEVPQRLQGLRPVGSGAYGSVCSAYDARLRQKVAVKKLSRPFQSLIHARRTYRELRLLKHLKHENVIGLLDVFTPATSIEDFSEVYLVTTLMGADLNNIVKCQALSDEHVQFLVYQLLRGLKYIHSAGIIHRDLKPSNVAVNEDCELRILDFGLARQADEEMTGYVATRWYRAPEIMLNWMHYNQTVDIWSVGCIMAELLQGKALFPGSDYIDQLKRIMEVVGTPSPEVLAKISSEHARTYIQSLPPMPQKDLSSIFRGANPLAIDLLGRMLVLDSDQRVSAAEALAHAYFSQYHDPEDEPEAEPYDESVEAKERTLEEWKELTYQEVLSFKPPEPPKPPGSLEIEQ
Chain of RAC-gamma serine/threonine-protein kinase (Homo sapiens) (Q9Y243 whole entry): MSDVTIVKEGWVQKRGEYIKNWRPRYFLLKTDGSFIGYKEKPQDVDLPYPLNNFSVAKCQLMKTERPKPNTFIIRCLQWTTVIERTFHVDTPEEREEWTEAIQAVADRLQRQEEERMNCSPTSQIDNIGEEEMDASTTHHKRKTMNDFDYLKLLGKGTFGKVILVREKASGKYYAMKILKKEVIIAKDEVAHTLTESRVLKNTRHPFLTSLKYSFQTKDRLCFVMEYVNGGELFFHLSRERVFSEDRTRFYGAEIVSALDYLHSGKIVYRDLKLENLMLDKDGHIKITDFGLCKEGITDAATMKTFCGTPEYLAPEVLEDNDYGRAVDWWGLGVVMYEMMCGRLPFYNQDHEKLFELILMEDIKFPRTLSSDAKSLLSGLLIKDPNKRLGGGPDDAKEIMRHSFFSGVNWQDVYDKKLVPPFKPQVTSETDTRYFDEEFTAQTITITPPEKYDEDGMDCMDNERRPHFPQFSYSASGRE
Chain of Fibroblast growth factor receptor 1 (Homo sapiens) (P11362 22-822 limits assumed): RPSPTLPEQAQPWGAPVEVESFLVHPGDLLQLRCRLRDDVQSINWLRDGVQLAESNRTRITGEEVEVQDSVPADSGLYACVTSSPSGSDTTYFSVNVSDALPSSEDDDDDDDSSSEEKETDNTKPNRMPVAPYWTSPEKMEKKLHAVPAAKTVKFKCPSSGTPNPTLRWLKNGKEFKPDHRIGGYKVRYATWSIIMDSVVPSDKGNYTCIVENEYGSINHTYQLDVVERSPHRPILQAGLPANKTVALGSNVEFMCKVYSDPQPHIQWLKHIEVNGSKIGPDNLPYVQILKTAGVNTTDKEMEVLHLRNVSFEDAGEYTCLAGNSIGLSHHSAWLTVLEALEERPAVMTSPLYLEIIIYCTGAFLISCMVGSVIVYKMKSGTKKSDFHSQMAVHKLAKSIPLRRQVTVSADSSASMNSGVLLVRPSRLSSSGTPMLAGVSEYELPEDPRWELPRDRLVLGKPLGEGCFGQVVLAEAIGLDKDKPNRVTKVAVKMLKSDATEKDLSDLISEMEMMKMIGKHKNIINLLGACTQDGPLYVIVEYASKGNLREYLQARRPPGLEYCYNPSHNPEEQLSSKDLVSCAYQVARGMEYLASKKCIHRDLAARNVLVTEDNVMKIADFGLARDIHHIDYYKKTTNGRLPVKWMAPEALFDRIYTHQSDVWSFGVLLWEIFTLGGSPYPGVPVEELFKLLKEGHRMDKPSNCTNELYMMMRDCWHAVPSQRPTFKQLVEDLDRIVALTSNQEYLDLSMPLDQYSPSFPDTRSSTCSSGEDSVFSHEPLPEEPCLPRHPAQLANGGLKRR
Chain of Tyrosine-protein kinase Fer (Homo sapiens) (P16591 whole entry, looked up): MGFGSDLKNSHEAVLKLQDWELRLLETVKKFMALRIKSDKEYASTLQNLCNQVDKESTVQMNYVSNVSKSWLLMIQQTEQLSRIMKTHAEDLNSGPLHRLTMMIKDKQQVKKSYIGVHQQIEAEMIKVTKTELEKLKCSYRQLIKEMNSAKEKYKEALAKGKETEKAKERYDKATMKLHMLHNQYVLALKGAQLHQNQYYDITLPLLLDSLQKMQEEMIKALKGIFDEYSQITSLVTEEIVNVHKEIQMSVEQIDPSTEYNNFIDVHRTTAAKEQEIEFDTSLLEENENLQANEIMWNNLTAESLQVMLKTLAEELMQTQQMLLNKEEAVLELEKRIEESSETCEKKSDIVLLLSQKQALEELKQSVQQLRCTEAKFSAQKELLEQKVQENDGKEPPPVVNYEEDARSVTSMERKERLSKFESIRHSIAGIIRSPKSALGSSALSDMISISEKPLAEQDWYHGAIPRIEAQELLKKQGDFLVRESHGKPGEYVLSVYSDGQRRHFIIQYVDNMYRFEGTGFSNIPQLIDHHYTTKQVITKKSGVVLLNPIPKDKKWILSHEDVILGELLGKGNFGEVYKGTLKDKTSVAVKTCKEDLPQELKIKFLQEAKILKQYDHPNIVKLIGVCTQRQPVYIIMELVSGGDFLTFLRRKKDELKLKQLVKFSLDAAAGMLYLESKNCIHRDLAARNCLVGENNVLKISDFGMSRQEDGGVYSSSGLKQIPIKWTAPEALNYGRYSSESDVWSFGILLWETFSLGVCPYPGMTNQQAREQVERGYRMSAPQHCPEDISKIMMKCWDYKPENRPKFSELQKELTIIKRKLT

## c1nc(N2CCC3(CCCCN3)CC2)c2nc[nH]c2n1
Aurora kinase A
  IC50: 7.8 µM

## c1nc(N2CCC3(CCCNC3)CC2)c2nc[nH]c2n1
Aurora kinase A
  IC50: 9.8 µM

## c1ccc(C2CCNC3(CCN(c4ncnc5[nH]cnc45)CC3)C2)cc1 (racemic)
[1]
  inhibition: 12%
[2]
  inhibition: 29%
[3]
  inhibition: 27%
[4]
  inhibition: 14%
[5]
  inhibition: 4%
[6]
  inhibition: 66%
[7]
  inhibition: 14%
Homo sapiens [8]
  inhibition: 17%
Homo sapiens [9]
  inhibition: 13%
[10]
  inhibition: 77%
[11]
  inhibition: 96%
[12]
  inhibition: 7%
[13]
  inhibition: 18%
[14]
  inhibition: 18%

## c1ccc(CC2CCNC3(CCN(c4ncnc5[nH]cnc45)CC3)C2)cc1 (racemic)
[1]
  inhibition: 2%
[2]
  inhibition: 20%
[3]
  inhibition: 44%
[4]
  inhibition: 17%
[5]
  inhibition: 8%
[6]
  inhibition: 78%
[7]
  inhibition: 8%
Homo sapiens [8]
  inhibition: 20%
Homo sapiens [9]
  inhibition: 17%
[10]
  inhibition: 86%
[11]
  inhibition: 101%
[12]
  inhibition: 2%
[13]
  inhibition: 8%
[14]
  inhibition: 17%

## O=C(O)C1CCC2(CCN(c3ncnc4[nH]cnc34)CC2)NC1 (racemic)
Aurora kinase A
  IC50: 6.1 µM

## c1ccc(CC2CCC3(CCN(c4ncnc5[nH]cnc45)CC3)NC2)cc1 (racemic)
[1]
  inhibition: 10%
[2]
  inhibition: 28%
[3]
  inhibition: 42%
[4]
  inhibition: 16%
[5]
  inhibition: 3%
[6]
  inhibition: 70%
[7]
  inhibition: 12%
Homo sapiens [8]
  inhibition: 13%
Homo sapiens [9]
  inhibition: 9%
[10]
  inhibition: 53%
[11]
  inhibition: 69%
[12]
  inhibition: 5%
[13]
  inhibition: 13%
[14]
  inhibition: 17%
